Assay outcomes as filed in PubChem BioAssay.
Most compounds without a hit are left out; they make up all but 1.8% or so of the library.
Hck-Nef inh – inhibitors of Nef-activated human Hck kinase, primary screen, biochemical, Z-Lyte FRET, 384-well, Hck-YEEI | Tyrosine-protein kinase HCK (Homo sapiens), P08631 | Recombinant Hck-YEEI plus Nef, Z-Lyte FRET kinase assay | inhibition, % at 20 µM | 220,000 compounds, 0.68% hits | AID 463187, 2010;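 active = Hck-Nef kinase inhibition above about 50%, limit read from the data; inactive = inhibition below that limit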;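 note: 0% = DMSO with Hck plus Nef and 100% = Hck alone without Nef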
Target sequence (P08631 whole entry, looked up): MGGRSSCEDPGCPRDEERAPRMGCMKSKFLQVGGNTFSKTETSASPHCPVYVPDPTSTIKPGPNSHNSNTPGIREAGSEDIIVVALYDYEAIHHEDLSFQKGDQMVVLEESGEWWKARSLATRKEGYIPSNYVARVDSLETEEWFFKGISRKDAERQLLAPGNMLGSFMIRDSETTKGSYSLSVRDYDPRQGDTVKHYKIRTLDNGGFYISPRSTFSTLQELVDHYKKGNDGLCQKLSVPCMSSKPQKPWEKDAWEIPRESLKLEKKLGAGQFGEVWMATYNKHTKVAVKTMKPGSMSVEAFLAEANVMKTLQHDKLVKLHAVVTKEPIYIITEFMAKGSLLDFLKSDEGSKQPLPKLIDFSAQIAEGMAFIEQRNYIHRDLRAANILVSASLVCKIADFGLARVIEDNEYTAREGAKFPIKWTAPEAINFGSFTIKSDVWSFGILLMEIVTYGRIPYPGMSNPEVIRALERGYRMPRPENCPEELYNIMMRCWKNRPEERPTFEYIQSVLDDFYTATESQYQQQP
Runt-SMMHC FRET – inhibitors of RUNX1 Runt–CBFb-SMMHC binding, primary screen, biochemical, FRET, Cerulean-Runt, Venus-CBFb-SMMHC, uHTS; 220,000 compounds, 0.74% hits; Runt-related transcription factor 1 (Homo sapiens) + Core-binding factor subunit beta …; inhibition, % at 20 µM; Cerulean-Runt/Venus-CBFb-SMMHC FRET ratio 530/480, 1 h;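 active = mean inhibition across duplicate retests at 20 µM reaching about 50%, limit read from the data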;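 note: 0% = DMSO wells and 100% = wells with excess untagged CBFb-SMMHC; inhibitors lower the FRET ratio by blocking Runt binding to CBFb-SMMHC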
RanGTP-Imp inh – inhibitors of RanGTP-importin-beta interaction, primary screen, biochemical, FRET, CFP-Ran, YFP-importin-beta, homogeneous; Ran GTPase (GTP-bound) - importin-beta complex; cell-free CFP-Ran/YFP-importin-beta FRET ratio; inhibition, % (concentration not given with the values); 300,000 compounds, 1.1% hits; AID 2216, 2009;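 active = more than half of the replicate wells show a fall in the fluorescence ratio signal beyond about 16%, limit read from the data, passing the limit was not always enough; inconclusive = exactly half of the replicate wells pass the set limit; inactive = fewer than half of replicates pass the limit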;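 note: 0% = DMSO wells and 100% = Ran loaded with GDP instead of GTP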
Runt-CBFb FRET – inhibitors of RUNX1 Runt–CBFb binding, primary screen, biochemical, FRET, Cerulean-Runt, Venus-CBFb, uHTS; Runt-related transcription factor 1 (Homo sapiens) + Core-binding factor subunit beta …; Cerulean-Runt/Venus-CBFb FRET ratio 530/480, 1 h; 220,000 compounds, 0.46% hits; AID 1496, 2009; inhibition, % at 20 µM;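 active = inhibition over about 50% at 20 µM in the single-dose screen, limit read from the data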;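 note: 0% = DMSO wells and 100% = excess unlabeled CBFb competitor control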
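Buffer or medium: Tris pH 7.5 buffer with BSA. Assay system: Cerulean-labeled Runt domain protein. Amount: each fluorescent fusion protein 100 nM. Read-out basis: loss of energy transfer signal. Incubation: 1 h compound exposure, room temperature. Probe or stimulus: Venus-CBFb binding partner, 100 nM. Detection: FRET, excitation 422 nm, emission at 530 and 480 nm.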
An asterisk follows results filed as active; u = inconclusive; x = no result shown.

SMILES	Hck-Nef inh	Runt-SMMHC FRET	RanGTP-Imp inh	Runt-CBFb FRET
O=c1c(/C=C(\O)c2ccc(F)cc2)nc2ccccc2n1-c1ccccc1	-0.8	7.9	77.0*	0.5
Cc1ccc(S(=O)(=O)NNc2ccccc2)cc1	-3.2	68.0*	-2.8	39.6
CCOC(=O)c1sc(-c2ccc(Cl)cc2Cl)nc1O	-134.8	84.0*	-36.7	-61.0
CC1=C(C#N)C(=O)OC(C)(C)C1	0.2	77.8*	71.6*	31.5
COc1ccc([N+](=O)[O-])c(OC)c1C(=O)NC(=O)Nc1nc(C)nc(C)n1	x	x	0.3	x
COc1cc2c(cc1OC)CN(CC(=O)Nc1ccc(F)cc1F)CC2	x	x	19.5*	x
O=C(c1ccco1)N1CCN(Cc2cccc([N+](=O)[O-])c2)CC1	19.4	0.5	-1.7	0.5
C/C(=N/NC(=O)c1ccccc1)c1ccc(NC(=O)C(F)(F)F)cc1	-3.0	-0.8	30.7*	-0.3
CCn1nc(NC(=O)c2ccco2)c2cc3ccccc3nc21	19.5	9.9	30.1*	8.6
CC(=O)N1CCN(c2nc(-c3ccco3)c3c(c2C#N)CC(C)(C)SC3)CC1	5.9	-41.7	16.0*	-12.5
COCCn1c(SCC(=O)Nc2sc(C)c(C)c2C#N)nnc1-c1ccc(OC)cc1	2.0	-2.1	-0.6	-1.5
CC(=O)c1c(N2CCN(CCO)CC2)nc(=S)n(-c2ccccc2)c1C	11.8	92.5*	61.6*	65.1*
CCNC(=O)c1cc2c(=O)n3cccc(C)c3nc2n(CCc2ccccc2)c1=N	97.7*	62.0*	185.8*	16.6
CS(=O)(=O)N1CCN(c2ccc([N+](=O)[O-])c(NCc3ccc(Cl)cc3)c2)CC1	98.1*	-60.5	-4.3	-17.2
COc1cccc(CNC(=O)c2cnc(-c3ccccn3)nc2C(F)(F)F)c1	-2.6	5.6	29.5*	0.5
O=C1CCN(Cc2ccccc2)N1	x	x	0.2	x
COc1ccc(/C=N/Nc2cc(C)nc(-n3nc(C)cc3C)n2)cc1	-0.9	2.2	-3.2	-3.6
COc1ccc(Nc2ccc([N+](=O)[O-])cn2)cc1	x	x	-3.8	x
COc1ccc(C(=O)N/N=C/c2c(C)[nH]c(=O)[nH]c2=O)cc1	16.1	-2.1	-1.2	1.2
O=c1c(Oc2ccccc2Br)c(C(F)(F)F)oc2c(CN3CCCC3)c(O)ccc12	0.0	-23.2	50.8*	-7.9
Cc1cccn2c(=O)c3cc(C(N)=S)c(=N)n(CCCN4CCOCC4)c3nc12	43.7	88.4*	-2.3	3.5
COc1ccc(CC(=O)Nc2cccnc2)cc1	x	x	1.4	x
O=C(Oc1ccc2c3c(c(=O)oc2c1)CCCC3)c1cccs1	14.5	32.4	3.5	16.9
CCc1c(C)nc2c(Br)cccc2c1SCCC#N	1.7	-1.0	28.8*	-4.4
CCCCn1nc(NC(=O)COC)c2cc3cc(OC)ccc3nc21	x	x	99.1*	x
CCn1c(O)c(/C=N/n2cnnc2)sc1=S	-1.8	2.7	1.2	20.4
CC(C)Cn1c(-c2cccs2)nc2nc3ccccc3nc21	43.2	103.6*	8.0	45.8
CCOC(=O)C1(Cc2cccc(OC)c2)CCN(Cc2cccc3cnccc23)CC1	-10.2	6.4	86.0*	6.3
Cc1cc(=O)oc(C)c1C(=O)NNC(=O)C1(C)CC1Br (configuration not stated)	8.4	2.7	-2.6	0.4
CCN1CC=C2C(C#N)=C(N)C(C#N)(C#N)C(CCc3ccccc3)C2C1 (configuration not stated)	17.4	37.9	x	108.2*
